Active and inactive are the calls of the source.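 How the source made its calls, unless noted: active means mean duplicate potentiation above the buffer control mean plus 5 SD of buffer wells; inactive means the rest.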
Legend:
[1] = nonspecific flux increase, KCNQ1-free cells – parental CHO cells, counter-screen for KCNQ1 potentiator project (AID 493006;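 active means duplicate-averaged activation above buffer control mean plus 5 SD of those controls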;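 on activation: fluorescence ratio of max minus min over baseline after K+ and Tl+ depolarization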); conditions: parental CHO-K1 cells, FluxOR thallium flux, at 10 µM; stronger effect = higher value
Summary of the method: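 Benchmarks – buffer and R-L3 controls · Assay system – untransfected host CHO-K1 cells with FluxOR thallium dye · Measure – fluorescence change ratio scaled 0% buffer, 100% R-L3 · Technique – kinetic thallium-flux fluorescence · Timing – overnight 37 °C plating, 90 min RT dye, 20 min compound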

[2] = target: Potassium voltage-gated channel subfamily KQT member 1 (Homo sapiens) (UniProt P51787); experiment: enhancement of KCNQ1 channel thallium flux – FluxOR thallium flux, CHO cells, duplicates, confirmation (AID 493007;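 active means potentiation averaged over duplicate wells exceeding buffer-only control mean by more than 3 SD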;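 on outcome: cells depolarized by a potassium plus thallium sulfate stimulus after compound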); conditions: KCNQ1 cell line, FluxOR thallium flux fluorescence, at 10 µM; stronger effect = higher value, % of reference activator effect, buffer zero
Potassium voltage-gated channel subfamily KQT member 1 (Homo sapiens), sequence (P51787 whole entry, looked up): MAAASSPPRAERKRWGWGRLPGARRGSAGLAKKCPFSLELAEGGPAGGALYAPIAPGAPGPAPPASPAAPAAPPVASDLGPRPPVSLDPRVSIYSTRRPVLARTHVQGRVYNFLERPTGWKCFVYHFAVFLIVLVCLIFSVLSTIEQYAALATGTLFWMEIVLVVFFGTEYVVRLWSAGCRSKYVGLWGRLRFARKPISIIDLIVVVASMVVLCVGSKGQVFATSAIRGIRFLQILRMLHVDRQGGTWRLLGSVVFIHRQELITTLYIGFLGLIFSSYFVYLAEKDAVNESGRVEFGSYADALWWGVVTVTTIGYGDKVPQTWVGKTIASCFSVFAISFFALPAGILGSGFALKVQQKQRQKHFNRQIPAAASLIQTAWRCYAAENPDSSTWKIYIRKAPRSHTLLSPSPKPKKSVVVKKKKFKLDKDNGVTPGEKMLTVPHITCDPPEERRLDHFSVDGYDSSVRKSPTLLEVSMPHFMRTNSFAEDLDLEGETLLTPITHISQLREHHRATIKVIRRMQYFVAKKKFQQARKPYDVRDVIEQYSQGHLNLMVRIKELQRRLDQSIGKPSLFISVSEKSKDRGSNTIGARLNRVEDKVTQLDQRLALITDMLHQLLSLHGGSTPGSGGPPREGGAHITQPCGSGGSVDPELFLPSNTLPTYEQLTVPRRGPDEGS
Summary of the method: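 Material: CHO cells stably expressing the KCNQ1 potassium channel / Times: dye 90 min then compound 20 min, both at room temperature / Detection: kinetic thallium influx fluorescence with FluxOR dye, 10 s baseline, 110 s post-stimulus / Benchmarks: buffer-only wells as 0% and R-L3 activator as 100% / Replicates: each compound tested in duplicate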

[3] = target: Potassium voltage-gated channel subfamily KQT member 2 (Rattus norvegicus) (UniProt O88943); experiment: KCNQ2 thallium flux enhancement – KCNQ2-CHO-K1 cells, selectivity assay for KCNQ1 potentiator project (AID 493009); conditions: FluxOR thallium flux fluorescence, at 10 µM; stronger effect = higher value, scaled: buffer 0, activator control 100;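 further: assay conditions were tuned for KCNQ1 rather than KCNQ2 modulators; signal is max minus min fluorescence divided by baseline after thallium stimulus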
Potassium voltage-gated channel subfamily KQT member 2 (Rattus norvegicus), sequence (O88943 whole entry, looked up): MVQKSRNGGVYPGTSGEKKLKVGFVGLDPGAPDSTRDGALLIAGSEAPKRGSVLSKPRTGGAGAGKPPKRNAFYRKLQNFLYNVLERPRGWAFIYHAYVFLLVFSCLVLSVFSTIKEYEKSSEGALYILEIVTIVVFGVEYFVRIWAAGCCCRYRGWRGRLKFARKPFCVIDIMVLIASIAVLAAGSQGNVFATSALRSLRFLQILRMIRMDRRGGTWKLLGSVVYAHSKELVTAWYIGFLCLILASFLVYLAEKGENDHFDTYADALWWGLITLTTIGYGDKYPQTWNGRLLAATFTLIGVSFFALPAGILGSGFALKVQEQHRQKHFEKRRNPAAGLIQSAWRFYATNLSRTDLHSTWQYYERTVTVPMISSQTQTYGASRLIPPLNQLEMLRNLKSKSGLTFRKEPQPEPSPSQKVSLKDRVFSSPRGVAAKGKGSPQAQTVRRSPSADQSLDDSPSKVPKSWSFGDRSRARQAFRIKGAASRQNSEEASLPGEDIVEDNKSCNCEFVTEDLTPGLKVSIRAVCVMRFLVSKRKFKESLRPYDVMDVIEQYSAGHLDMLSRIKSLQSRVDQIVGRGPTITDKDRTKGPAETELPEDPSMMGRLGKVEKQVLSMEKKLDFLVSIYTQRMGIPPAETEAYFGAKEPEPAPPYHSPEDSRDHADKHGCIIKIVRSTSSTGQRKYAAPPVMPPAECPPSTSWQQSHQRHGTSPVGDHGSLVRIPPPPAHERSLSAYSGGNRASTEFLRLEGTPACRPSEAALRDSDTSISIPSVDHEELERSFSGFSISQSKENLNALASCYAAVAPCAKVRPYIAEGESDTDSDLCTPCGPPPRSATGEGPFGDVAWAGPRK

[4] = target: Potassium voltage-gated channel subfamily KQT member 1 (Homo sapiens) (UniProt P51787); experiment: KCNQ1 activators by electrophysiology – IonWorks patch clamp, KCNQ1-CHO cells, orthogonal assay for KCNQ1 potentiator project, confirmation (AID 493184;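 active means current rise at least 3 SD above the untreated control mean in each of two repeat wells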); conditions: automated patch clamp current, at 10 µM; stronger effect = higher value
Summary of the method: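 Probe or stimulus: depolarizing pulse to +40 mV from -90 mV; Material: CHO cells carrying KCNQ1; Compound: one dose, 10 µM final; Signal: automated voltage clamp, amphotericin B perforated patch; Read-out basis: percent current increase versus pre-compound level; Buffer or medium: pH 7.4 external bath; Replication: duplicates.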

| SMILES | activation [1] | potentiation [2] | potentiation [3] | outcome [4] | outcome [1] | outcome [2] | outcome [3] |
| --- | --- | --- | --- | --- | --- | --- | --- |
| C/C(=N\NC(=O)c1cc2ccccc2cc1O)c1cc2ccccc2o1 | 706% (active) | 478% (active) | 746% (active) | inactive |  |  |  |
| O=C1c2ccccc2NC(c2ccccc2O)N1O (stereo not given) | 248% (active) | 82% (active) | 262% (active) | inactive |  |  |  |
| COc1cccc(-c2c(NC(=O)c3ccco3)n(-c3ccc(C)cc3)nc(C)c2=O)c1 |  |  |  | inactive | inactive | inactive | inactive |
| CCOC(=O)c1cccc(C(=O)Nc2nc3ccc(OC)cc3s2)n1 |  |  |  | inactive | inactive | inactive | inactive |
| CCC1(c2ccccc2)NC(=S)N(c2ccc(C)c(C)c2)N1 (stereo not given) | 542% (active) | 271% (active) | 572% (active) | inactive |  |  |  |
| COc1ccc(C)c2sc(NC(=O)C3=COCCO3)nc12 |  |  |  | inactive | inactive | inactive | inactive |
| Cc1sc(-n2c(C)cc(/C=C3\SC(=S)NC3=O)c2C)c(C#N)c1C | 145% (active) | 36% (active) |  | inactive |  |  | inactive |
| Cc1ccccc1OCC(=O)N=Nc1c(O)n(C)c2ccccc12 | 188% (active) | 42% (active) | 188% (active) | inactive |  |  |  |
| COc1ccccc1C(=O)NC(=S)NNC(=O)c1sc2ccccc2c1Cl | 358% (active) | 187% (active) | 361% (active) | inactive |  |  |  |
| CCc1nnc(SCC(=O)Nc2nnc(C)s2)n1CC1CCCO1 (stereo not given) | 278% (active) | 86.5% (active) | 274% (active) | inactive |  |  |  |
| Cc1[nH]n(-c2ccc(F)cc2)c(=O)c1/C=N/c1sc2c(c1C#N)CCCC2 | 276% (active) | 85.5% (active) | 246% (active) | inactive |  |  |  |
| Cc1ccccc1-c1nc(-c2ccccn2)no1 |  |  |  | inactive | inactive | inactive | inactive |
| CCCCCn1c(=O)c(F)cn(Cc2ccc(OC)c([N+](=O)[O-])c2)c1=O |  |  |  | inactive | inactive | inactive | inactive |
| O=C(/C=C/c1ccco1)NC(=S)Nc1ccccc1O |  |  |  | inactive | inactive | inactive | inactive |
| O=c1ccc(N=Nc2ccccc2)ccc1O | 322% (active) | 138% (active) | 430% (active) | inactive |  |  |  |
| CCC(C)c1ccccc1NC(=S)NC(=O)c1ccco1 (stereo not given) | 400% (active) | 114% (active) | 431% (active) | inactive |  |  |  |
| CCOc1ccc(C(=O)C(CCC(CN(C)C)C(=O)c2ccc(OCC)cc2)CN(C)C)cc1 (stereo not given) |  | 34.5% (active) | 152% (active) | inactive | inactive |  |  |
| CC12CCC(C(=O)N(CSC(=S)N/N=C\c3ccccc3Cl)C1=O)C2(C)C (stereo not given) | 178% (active) | 47% (active) | 152% (active) | inactive |  |  |  |
| COCCN(C(=O)COC(=O)/C=C/c1cccs1)c1c(N)n(Cc2ccccc2)c(=O)[nH]c1=O |  |  |  | inactive | inactive | inactive | inactive |
| Cc1ccccc1C(=O)NCc1ccncc1 |  |  |  | inactive | inactive | inactive | inactive |

| SMILES | activation [1] | potentiation [2] | potentiation [3] | outcome [4] | outcome [1] | outcome [2] | outcome [3] |
| --- | --- | --- | --- | --- | --- | --- | --- |
| CCc1nnc(NC(=O)CSc2n[nH]c(-c3ccccc3O)n2)s1 |  |  |  | inactive | inactive | inactive | inactive |
| Oc1c(Br)cc(Br)cc1C=NCc1ccc(F)cc1 | 153% (active) |  | 146% (active) | inactive |  | inactive |  |
| CC(C)(C)NC(=O)CN(C(=O)CNC(=O)c1cccs1)c1ccc2c(c1)OCCO2 |  |  |  | inactive | inactive | inactive | inactive |
| Cc1ccc(C)c(N2CCN(C(=O)CCS(=O)(=O)c3ccc4c(c3)NC(=O)CO4)CC2)c1 |  |  |  | inactive | inactive | inactive | inactive |
| COc1cccc(OCC(=O)NNC(=O)C(=O)Nc2cccc(C)c2)c1 | 188% (active) | 74.5% (active) | 224% (active) | inactive |  |  |  |
| Cc1ccc(-c2nc3ccccc3c(=O)n2O)cc1 | 169% (active) | 19% (active) | 171% (active) | inactive |  |  |  |
| CCCOC(=S)NC(=O)c1sc2ccccc2c1Cl | 294% (active) | 106% (active) | 274% (active) | inactive |  |  |  |
| CCOc1ccc(C2C(C#N)=C(N)N(c3sc4c(c3C#N)CCCC4)C3=C2C(=O)CCC3)cc1 (stereo not given) |  |  |  | inactive | inactive | inactive | inactive |
| O=C(NC(=S)Nc1ccccc1Cl)c1ccco1 | 140% (active) |  | 146% (active) | inactive |  | inactive |  |
| O=C(CSc1nnnn1-c1ccc(F)cc1)Nc1ccc(N2CCOCC2)c(Cl)c1 |  |  |  | inactive | inactive | inactive | inactive |
| CN1C(=O)/C(=N\OC(=O)c2cccc3ccccc23)c2ccccc21 |  |  |  | inactive | inactive | inactive | inactive |
| Cc1cc(C(=O)NN)n[nH]1 |  |  |  | inactive | inactive | inactive | inactive |
| CC(CCc1ccccc1)NC(=O)COc1cc(F)ccc1[N+](=O)[O-] (stereo not given) |  |  |  | inactive | inactive | inactive | inactive |
| S=c1nc(SCc2ccccc2)[nH]c2ccccc12 | 458% (active) | 320% (active) | 500% (active) | inactive |  |  |  |
| C=CCn1c(=S)[nH]c2sc3c(c2c1=O)CCC3 | 364% (active) | 124% (active) | 301% (active) | inactive |  |  |  |
| CC(=O)c1ccc(OCc2cc(C(=O)N3CC[C@@H]4CCCC[C@H]4C3)no2)cc1 | 144% (active) | 49% (active) | 160% (active) | inactive |  |  |  |
| CCOc1ccc(NC(=O)Cn2nnc(-c3ccccc3NC(=O)c3cccs3)n2)cc1 |  |  |  | inactive | inactive | inactive | inactive |
| CN(C)C(=S)NC(=O)c1cccc(Cl)c1 |  | 19% (active) | 142% (active) | inactive | inactive |  |  |
| O=C(NC(=S)N(CCCCO)C1CCCCC1)c1sc2ccccc2c1Cl | 368% (active) | 192% (active) | 392% (active) | inactive |  |  |  |
| Cc1cc(Cl)c(S(=O)(=O)Nc2ccc3c(c2)OCO3)cc1OCC(N)=O |  |  |  | inactive | inactive | inactive | inactive |

| SMILES | activation [1] | potentiation [2] | potentiation [3] | outcome [4] | outcome [1] | outcome [2] | outcome [3] |
| --- | --- | --- | --- | --- | --- | --- | --- |
| Oc1ccc(C[C@@H]2CNCCN2CCc2cc(C(F)(F)F)cc(C(F)(F)F)c2)cc1 |  |  |  | inactive | inactive | inactive | inactive |
| CC(NC(=O)c1ccncc1)C(C)(C)C (stereo not given) |  |  |  | inactive | inactive | inactive | inactive |
| COc1cc(CN2CCC(C)CC2)ccc1OCc1ccccc1 | 292% (active) | 90% (active) | 300% (active) | inactive |  |  |  |
| CC(C)COn1c(=S)[nH]c2ccccc2c1=O | 164% (active) |  | 198% (active) | inactive |  | inactive |  |
| COc1ccc(-n2c(C)cc(C(=O)CCl)c2C)cc1 |  |  |  | inactive | inactive | inactive | inactive |
| COc1cccc2sc(NNC(=O)C3COc4ccccc4O3)nc12 (stereo not given) |  |  |  | inactive | inactive | inactive | inactive |
| CCCC(=O)N1CCN(Cc2nc3cc([N+](=O)[O-])ccc3n2C)CC1 |  |  |  | inactive | inactive | inactive | inactive |
| Cc1ccc(S(=O)(=O)n2cccc2CO)cc1 |  |  |  | inactive | inactive | inactive | inactive |
| OCCCCNCc1ccc(OCc2ccc(Cl)cc2Cl)cc1 |  | 23.5% (active) |  | inactive | inactive |  | inactive |
| Oc1c(N=NC(=S)Nc2ccccc2F)c2ccccc2n1Cc1ccc(F)cc1 |  | 19.5% (active) |  | inactive | inactive |  | inactive |
| Cc1ccc(O)c(C(=O)CC(=O)c2ccccc2Cl)c1 | 158% (active) | 72.5% (active) | 144% (active) | inactive |  |  |  |
| Cc1cccc(-c2n[nH]c(=S)n2/N=C/c2cccs2)c1 | 138% (active) | 22.5% (active) | 149% (active) | inactive |  |  |  |
| Cc1ccc(C)c(/C=C/C(=O)c2ccccc(=O)c2O)c1 | 194% (active) | 118% (active) | 333% (active) | inactive |  |  |  |
| O=C(NCC1CCCO1)c1ccc2c(c1)S(=O)(=O)c1ccccc1C2=O (stereo not given) |  |  |  | inactive | inactive | inactive | inactive |
| COc1ccc2cc(CCNC(=O)C3CCCC3)c(=O)[nH]c2c1 |  |  |  | inactive | inactive | inactive | inactive |
| O=C1CN(C(=O)CSc2nc3cc(Cl)ccc3c(=O)n2Cc2ccccc2)c2ccccc2N1 |  | 22.5% (active) |  | inactive | inactive |  | inactive |
| CN(c1ccccc1)S(=O)(=O)c1ccc(NC(=O)c2nc(S(C)(=O)=O)ncc2Cl)cc1 |  |  |  | inactive | inactive | inactive | inactive |
| S=c1[nH]cnc2scc(-c3ccccc3)c12 | 192% (active) | 52% (active) | 205% (active) | inactive |  |  |  |
| COc1ccc(/C=C2\SC(=O)NC2=S)cc1OC | 154% (active) | 34% (active) | 191% (active) | inactive |  |  |  |
| CC(C)(C)NC(=O)C(=O)NNC(=O)c1cccc(F)c1 | 201% (active) | 87.5% (active) | 228% (active) | inactive |  |  |  |
